Source: ChEMBL document CHEMBL1126834, “Chemistry, binding affinities, and behavioral properties of a new class of "antineophobic" mitochondrial DBI receptor complex (mDRC) ligands” (J Med Chem, 1993)

Columns and labels:
[1] = target: Adrenergic receptor alpha; assay: Inhibitory activity by measuring its ability to displace [3H]WB-4101 from alpha-adrenergic receptor in rat brain; assay type: tissue-based
[2] = target: T1, Gastrin/cholecystokinin type B receptor (Rattus norvegicus, UniProt P30553); assay: Inhibitory activity by measuring its ability to displace [3H]L-365260 from cholecystokinin receptor in rat brain; assay type: tissue-based
T1 sequence (P30553 whole entry): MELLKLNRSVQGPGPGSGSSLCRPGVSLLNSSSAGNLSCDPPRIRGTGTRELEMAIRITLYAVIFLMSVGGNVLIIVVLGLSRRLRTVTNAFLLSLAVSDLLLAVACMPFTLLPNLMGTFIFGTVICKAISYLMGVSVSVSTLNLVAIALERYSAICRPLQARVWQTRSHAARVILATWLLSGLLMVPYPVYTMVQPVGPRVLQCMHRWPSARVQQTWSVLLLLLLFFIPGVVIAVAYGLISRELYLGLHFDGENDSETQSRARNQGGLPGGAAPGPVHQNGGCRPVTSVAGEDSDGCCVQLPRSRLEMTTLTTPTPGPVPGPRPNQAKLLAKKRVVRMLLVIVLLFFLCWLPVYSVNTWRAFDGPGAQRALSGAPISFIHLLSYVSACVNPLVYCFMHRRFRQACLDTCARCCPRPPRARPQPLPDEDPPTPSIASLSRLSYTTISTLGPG

[3] = target: GABA-A receptor; anion channel; assay: Inhibitory activity at GABA A receptor, measured by the ability to displace [35S]TBPS from GABA A receptor in rat brain; assay type: tissue-based
[4] = target: Translocator protein (Rattus norvegicus, UniProt P16257); assay: Binding affinity against mitochondrial DBI complex (peripheral benzodiazepine receptor) using primary cultures of glial cells
In short: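 Glia from cerebella of 8-day-old Sprague–Dawley rat pups, trypsin-dissociated and grown 14 days (~95% astroglia). Cells lysed in 50 mM Hepes pH 7.4, 4 μg protein per tube. Incubated with [3H]4'-chlorodiazepam and competitor for 90 min at 4 °C, then filtered. Nonspecific binding defined with 10 μM 4'-chlorodiazepam. Triplicate competition curves; IC50 by nonlinear regression, converted to Ki (Bylund–Yamamura).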

[5] = target: Adrenergic receptor alpha; assay: Inhibitory activity by measuring its ability to displace [3H]clonidine from alpha-adrenergic receptor in rat brain; assay type: tissue-based
[6] = Inhibitory activity by measuring its ability to displace [3H]glycine from glycine receptor in rat brain; assay type: tissue-based
[7] = target: GABA-A receptor; anion channel; assay: Inhibitory activity at GABA A receptor, measured by the ability to displace [3H]flumazenil from GABA A receptor in rat brain; assay type: tissue-based
[8] = target: Adrenergic receptor beta (Rattus norvegicus, UniProt P18090+P10608+P26255); assay: Inhibitory activity by measuring its ability to displace [125I]pindolol from beta-adrenergic receptor in rat brain; assay type: tissue-based
[9] = Tested for inhibitory activity by measuring its ability to displace [3H]AMPA from glutamate (non-NMDA) receptor in rat brain; assay type: tissue-based
[10] = Inhibitory activity by measuring its ability to displace [3H]spiperone from dopamine or serotonin 5-HT-1 receptors in rat brain; assay type: tissue-based
[11] = target: GABA-A receptor; anion channel; assay: Inhibitory activity at GABA A receptor, measured by the ability to displace [3H]GABA from GABA A receptor in rat brain; assay type: tissue-based
[12] = Inhibitory activity at GABA B receptor, measured by the ability to displace [3H]baclofen from GABA B receptor in rat brain; assay type: tissue-based
[13] = target: Glutamate NMDA receptor; assay: Inhibitory activity by measuring its ability to displace [3H]-MK-801 from glutamate(NMDA) receptor in rat brain; assay type: tissue-based
[14] = target: GABA-A receptor; anion channel; assay: Inhibitory activity at GABA A receptor, measured by the ability to displace [3H]zolpidem from GABA A receptor in rat brain; assay type: tissue-based
[15] = target: Cannabinoid receptor 1 (Rattus norvegicus, UniProt P20272); assay: Inhibitory activity, measured by displacement [3H]CP-55940 from cannabinoid receptor (CB1) in rat brain; assay type: tissue-based
Cannabinoid receptor 1, sequence (P20272 whole entry): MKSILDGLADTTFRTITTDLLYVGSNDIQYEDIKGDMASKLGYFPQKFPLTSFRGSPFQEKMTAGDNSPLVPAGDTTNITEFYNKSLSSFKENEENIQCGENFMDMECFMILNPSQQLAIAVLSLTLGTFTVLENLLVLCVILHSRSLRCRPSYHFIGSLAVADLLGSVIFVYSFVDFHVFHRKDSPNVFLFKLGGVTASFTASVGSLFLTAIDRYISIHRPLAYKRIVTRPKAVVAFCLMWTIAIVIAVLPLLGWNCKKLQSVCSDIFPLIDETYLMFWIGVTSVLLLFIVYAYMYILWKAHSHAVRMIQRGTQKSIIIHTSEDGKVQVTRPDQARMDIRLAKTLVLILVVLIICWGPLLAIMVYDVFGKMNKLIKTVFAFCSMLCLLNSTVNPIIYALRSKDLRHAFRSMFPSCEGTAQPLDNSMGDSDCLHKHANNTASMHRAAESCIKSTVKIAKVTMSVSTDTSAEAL

Translocator protein, sequence (P16257 whole entry, looked up): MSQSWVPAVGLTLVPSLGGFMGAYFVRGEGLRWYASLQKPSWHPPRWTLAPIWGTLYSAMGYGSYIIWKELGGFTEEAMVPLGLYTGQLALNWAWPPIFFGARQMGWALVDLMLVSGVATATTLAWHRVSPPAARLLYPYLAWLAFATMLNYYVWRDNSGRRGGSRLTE

| Compound | IC50 [1] [nM] | IC50 [2] [nM] | IC50 [3] [nM] | Ki [4] [nM] | IC50 [5] [nM] | IC50 [6] [nM] | IC50 [7] [nM] | IC50 [8] [nM] | IC50 [9] [nM] | IC50 [10] [nM] | IC50 [11] [nM] | IC50 [12] [nM] | IC50 [13] [nM] | IC50 [14] [nM] | IC50 [15] [nM] |
| --- | --- | --- | --- | --- | --- | --- | --- | --- | --- | --- | --- | --- | --- | --- | --- |
| CCCN(CCC)C(=O)Cc1c(-c2cccs2)[nH]c2ccc(Cl)cc12 | > 1000 | > 1000 | > 1000 | 78 | > 1000 | > 1000 | > 1000 | > 1000 | > 1000 | > 1000 | > 1000 | > 1000 | > 1000 | > 1000 | > 1000 |
| CCCN(CCC)C(=O)Cc1c(-c2ccc(Cl)cc2)[nH]c2ccccc12 | > 1000 | > 1000 | > 1000 | 66 | > 1000 | > 1000 | > 1000 | > 1000 | > 1000 | > 1000 | > 1000 | > 1000 | > 1000 | > 1000 | > 1000 |
| CCCN(CCC)C(=O)Cc1c2n(c3ccccc13)CCCc1ccccc1-2 | > 1000 | > 1000 | > 1000 | 328 | > 1000 | > 1000 | > 1000 | > 1000 | > 1000 | > 1000 | > 1000 | > 1000 | > 1000 | > 1000 | > 1000 |
| CCCCCCN(C)C(=O)Cc1c(-c2ccc(F)cc2)[nH]c2ccccc12 | > 1000 | > 1000 | > 1000 | 135 | > 1000 | > 1000 | > 1000 | > 1000 | > 1000 | > 1000 | > 1000 | > 1000 | > 1000 | > 1000 | > 1000 |
| CCCCCCN(CCCCCC)C(=S)Cc1c(-c2ccc(F)cc2)[nH]c2ccccc12 | > 1000 | > 1000 | > 1000 | > 1000 | > 1000 | > 1000 | > 1000 | > 1000 | > 1000 | > 1000 | > 1000 | > 1000 | > 1000 | > 1000 | > 1000 |
| CCCN(CCC)C(=O)Cc1c(-c2cccs2)[nH]c2ccccc12 | > 1000 | > 1000 | > 1000 | 304 | > 1000 | > 1000 | > 1000 | > 1000 | > 1000 | > 1000 | > 1000 | > 1000 | > 1000 | > 1000 | > 1000 |
| O=C1Cc2c([nH]c3ccccc23)-c2ccccc2N1 [PAULLONE] | > 1000 | > 1000 | > 1000 | – | > 1000 | > 1000 | > 1000 | > 1000 | > 1000 | > 1000 | > 1000 | > 1000 | > 1000 | > 1000 | > 1000 |
| CCCN(CCC)C(=O)Cc1c(-c2cccc(Cl)c2)[nH]c2ccccc12 | > 1000 | > 1000 | > 1000 | 678 | > 1000 | > 1000 | > 1000 | > 1000 | > 1000 | > 1000 | > 1000 | > 1000 | > 1000 | > 1000 | > 1000 |
| CCCN(CCC)C(=O)Cc1c(-c2ccccc2)[nH]c2ccccc12 | > 1000 | > 1000 | > 1000 | 100 | > 1000 | > 1000 | > 1000 | > 1000 | > 1000 | > 1000 | > 1000 | > 1000 | > 1000 | > 1000 | > 1000 |
